Molecules are shown by their SMILES. Values after ≈ are worked out from the molar mass of the structure shown.

This is an account of results in ChEMBL document CHEMBL5360562 (Eur J Med Chem, 2023).

For series [1], the system named is Acinetobacter baumannii. Kind of series: Potentiation of Clarithromycin antibacterial activity against Acinetobacter baumannii AB5075 assessed as fold reduction in clarithromycin MIC at 5 uM incubated for 16 hrs by broth microdilution method. It is filed as functional. An outline of the steps: (§1)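 Checkerboard-style potentiation by broth microdilution. 6 h day cultures in CAMHB diluted to 5×10^5 CFU/mL. Adjuvant added from 10 mM DMSO stock at fixed concentration throughout. […] Controls: antibiotic alone, adjuvant alone, media only. Incubated stationary at 37 °C for 16 h. MIC is lowest concentration with no visible growth; fold reduction taken against the antibiotic-alone lane.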

Series [2] concerns Acinetobacter baumannii. Kind of series: Potentiation of Clarithromycin antibacterial activity against Acinetobacter baumannii AB5075 assessed as clarithromycin MIC at 5 uM incubated for 16 hrs by broth microdilution method. It is filed as functional.
In series [3] the test system is Acinetobacter baumannii. Description: Potentiation of Clarithromycin antibacterial activity against Acinetobacter baumannii AB5075 assessed as clarithromycin MIC at 30 uM incubated for 16 hrs by broth microdilution method. In kind it is functional.
The subject of series [4] is Acinetobacter baumannii. Kind of series: Antibacterial activity against Acinetobacter baumannii AB5075 assessed as reduction in bacterial growth incubated for 16 hrs by broth microdilution method. It is filed as functional.
Series [5] can be described thus: Stability of compound in human plasma assessed as parent compound remaining measured at 4 hrs. In kind it is ADME, cell-free. In short, it runs like this: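 Compound at 20 μM final in human plasma (from 10 mM DMSO stock), 37 °C; aliquots at 0, 30, 60, 120, 240 min quenched in internal standard in 1:1 ACN/MeOH, centrifuged, supernatant analysed by UPLC-MRM. Peak-area ratio to internal standard expressed as % parent remaining relative to 0 min; half-life calculated.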

Series [6] relates to Acinetobacter baumannii. Kind of series: Potentiation of Clarithromycin antibacterial activity against Acinetobacter baumannii AB5075 assessed as clarithromycin MIC at 7.5 uM incubated for 16 hrs by broth microdilution method. In kind it is functional.
For series [7], the system named is Acinetobacter baumannii. Kind of series: Potentiation of Clarithromycin antibacterial activity against Acinetobacter baumannii AB5075 assessed as fold reduction in clarithromycin MIC at 7.5 uM incubated for 16 hrs by broth microdilution method. It is filed as functional. In short, it runs like this:
as §1

Series [8] in a line: Therapeutic index, ratio of IC50 for antiproliferative against human HepG2 cells assessed as reduction in cell viability to MIC for potentiation of Clarithromycin antibacterial activity against Acinetobacter baumannii […] assessed as clarithromycin MIC. It is filed as toxicity, cell-based. The note with it: read-out: TI.
Series [9] in a line: Metabolic stability in human liver microsomes assessed as parent compound remaining in presence of NADPH measured at 1 hr by UV-UPLC analysis. In kind it is ADME, Microsome.
Series [10] can be described thus: Antiproliferative against human HepG2 cells assessed as reduction in cell viability incubated for 24 hrs by XTT assay. In kind it is toxicity, cell-based.
Series [11] relates to Acinetobacter baumannii. Kind of series: Potentiation of Clarithromycin antibacterial activity against Acinetobacter baumannii AB5075 assessed as fold reduction in clarithromycin MIC at 30 uM incubated for 16 hrs by broth microdilution method. It is filed as functional. An outline of the steps: as §1
Series [12] deals with Acinetobacter baumannii. Kind of series: Potentiation of Clarithromycin antibacterial activity against Acinetobacter baumannii AB5075 assessed as clarithromycin MIC at 2.5 uM incubated for 16 hrs by broth microdilution method. In kind it is functional.
Series [13] has as its system Acinetobacter baumannii. Kind of series: Potentiation of Clarithromycin antibacterial activity against Acinetobacter baumannii AB5075 assessed as reduction in clarithromycin MIC at 20 uM incubated for 16 hrs by broth microdilution method. In kind it is functional. Particulars: for MIC: Acinetobacter baumannii, AB5075.
Series [14] has as its system Acinetobacter baumannii. Kind of series: Potentiation of Clarithromycin antibacterial activity against Acinetobacter baumannii AB5075 assessed as fold reduction in clarithromycin MIC at 10 uM incubated for 16 hrs by broth microdilution method. It is filed as functional. An outline of the steps: as §1
Series [15] relates to Acinetobacter baumannii. Description: Potentiation of Clarithromycin antibacterial activity against Acinetobacter baumannii AB5075 assessed as clarithromycin MIC at 10 uM incubated for 16 hrs by broth microdilution method. It is filed as functional.
Series [16] has as its system Acinetobacter baumannii. Kind of series: Potentiation of erythromycin antibacterial activity against Acinetobacter baumannii AB5075 assessed as erythromycin MIC at 10 uM incubated for 16 hrs by broth microdilution method. It is filed as functional.
The subject of series [17] is Acinetobacter baumannii. Kind of series: Potentiation of erythromycin antibacterial activity against Acinetobacter baumannii AB5075 assessed as erythromycin MIC at 20 uM incubated for 16 hrs by broth microdilution method. In kind it is functional.
The test system of series [18] is Acinetobacter baumannii. Description: Potentiation of Azithromycin antibacterial activity against Acinetobacter baumannii AB5075 assessed as azithromycin MIC at 30 uM incubated for 16 hrs by broth microdilution method. In kind it is functional.
Series [19] relates to Acinetobacter baumannii. Description: Potentiation of Azithromycin antibacterial activity against Acinetobacter baumannii AB5075 assessed as azithromycin MIC at 10 uM incubated for 16 hrs by broth microdilution method. In kind it is functional.
In series [20] the test system is Acinetobacter baumannii. Description: Potentiation of rifampicin antibacterial activity against Acinetobacter baumannii AB5075 assessed as rifampicin MIC at 7.5 uM incubated for 16 hrs by broth microdilution method. In kind it is functional. In short, it runs like this: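 A. baumannii AB5075 6 h day cultures in CAMHB subcultured to 5×10^5 CFU/mL; adjuvant added from 10 mM DMSO stock at fixed concentration, then rifampicin (DMSO) twofold serially diluted in adjuvant-containing broth. Antibiotic-alone and adjuvant-alone control lanes.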

The subject of series [21] is Acinetobacter baumannii. Kind of series: Potentiation of Azithromycin antibacterial activity against Acinetobacter baumannii AB5075 assessed as azithromycin MIC at 20 uM incubated for 16 hrs by broth microdilution method. It is filed as functional.
The subject of series [22] is Acinetobacter baumannii. Kind of series: Potentiation of rifampicin antibacterial activity against Acinetobacter baumannii AB5075 assessed as rifampicin MIC at 30 uM incubated for 16 hrs by broth microdilution method. It is filed as functional.
The subject of series [23] is Acinetobacter baumannii. Kind of series: Potentiation of erythromycin antibacterial activity against Acinetobacter baumannii AB5075 assessed as erythromycin MIC at 30 uM incubated for 16 hrs by broth microdilution method. It is filed as functional.
Series [24] concerns Acinetobacter baumannii. Kind of series: Potentiation of rifampicin antibacterial activity against Acinetobacter baumannii AB5075 assessed as rifampicin MIC at 20 uM incubated for 16 hrs by broth microdilution method. It is filed as functional.
In series [25] the test system is Acinetobacter baumannii. Description: Potentiation of rifampicin antibacterial activity against Acinetobacter baumannii AB5075 assessed as rifampicin MIC at 10 uM incubated for 16 hrs by broth microdilution method. In kind it is functional.

For `Nc1nc(-c2ccc(NC(=O)c3ccc(Cl)c(Cl)c3)cc2F)c[nH]1`, the “fold change (FC)” value worked out at 4 in series [1], 32 in [7] and 64 in [11]. The MIC in series [2] was 8 µg/mL; in series [3] it was 0.5 µg/mL; in series [4], greater than 200 µM; in series [6] it was 1 µg/mL. Further, the Stability in series [5] is greater than 95%; in series [9] it was 57%. In addition, the selectivity ratio in series [8] was determined as 2.3. Moreover, in series [10], the IC50 at 24 h turned out to be 6.8 µg/mL (≈ 18.6 µM).

With `Cl.Cl.Nc1nc(-c2cc(F)cc(NC(=O)Nc3ccc(-c4c[nH]c(N)n4)c(F)c3)c2)c[nH]1`, the MIC in series [2] is 1 µg/mL; in series [3], no more than 0.062 µg/mL; in series [4], greater than 200 µM; in series [6] it was 0.25 µg/mL; in series [12], 32 µg/mL; in series [13] it was 0.125 µg/mL. Besides, the “fold change (FC)” value in series [7] was 128; in series [13], 256; in series [11] it was “>=512”.

Take `Cl.Cl.Nc1nc(-c2ccc(F)c(NC(=O)Nc3cc(-c4c[nH]c(N)n4)ccc3F)c2)c[nH]1`: the minimal inhibitory concentration (MIC) in series [3] is 32 µg/mL; in series [4] it was greater than 200 µM. The “fold change (FC)” value in series [11] was determined as 1.

Turning to `Cl.Cl.Nc1nc(-c2ccc(F)c(NC(=O)Nc3ccc(-c4c[nH]c(N)n4)c(F)c3)c2)c[nH]1`, the minimal inhibitory concentration (MIC) in series [3] is 8 µg/mL; in series [4], greater than 200 µM. Moreover, the “fold change (FC)” value in [11] is given as 4.

Take `Cl.Cl.Nc1nc(-c2cccc(NC(=O)Nc3cc(F)cc(-c4c[nH]c(N)n4)c3)c2)c[nH]1`: the “fold change (FC)” value is 64 in series [14]; 2 in [1]; 32 in series [7]; “>=512” in series [13]; “>=512” in series [11]. Also, the minimal inhibitory concentration (MIC) in [2] was 16 µg/mL; in series [15] it was 0.5 µg/mL; in [3] it was no more than 0.062 µg/mL; in series [4], greater than 200 µM; in series [6], 1 µg/mL; in series [13], no more than 0.062 µg/mL.

With `COc1cc(-c2c[nH]c(N)n2)ccc1NC(=O)Nc1ccc(-c2c[nH]c(N)n2)cc1OC.Cl.Cl`, the MIC in series [3] was 8 µg/mL; in series [4], 200 µM. In series [11], the “fold change (FC)” value stood at 4.

With `Cl.Cl.Nc1nc(-c2ccc(NC(=O)Nc3ccc(-c4c[nH]c(N)n4)c(F)c3)cc2)c[nH]1`, the “fold change (FC)” value in series [14] is given as 32; in [7], 16; in series [13] it was 64; in [11], “>=512”. Besides, the MIC in series [15] is 1 µg/mL; in series [3], no more than 0.062 µg/mL; in series [4], greater than 200 µM; in [6], 2 µg/mL; in series [13] it was 0.5 µg/mL.

As to `Nc1nc(-c2cccc(NC(=O)Nc3cccc(-c4c[nH]c(N)n4)c3)c2)c[nH]1`, the “fold change (FC)” value in [14] is recorded as 64; in series [1], 8; in series [7], 32; in series [11], “>=512”. For the same compound, the minimum inhibitory concentration (MIC) in [16] stood at 4 µg/mL; in series [17], 0.5 µg/mL; in series [18], 0.5 µg/mL; in [2], 4 µg/mL; in series [19], 4 µg/mL; in [15] it was 0.5 µg/mL. In addition, the minimum inhibitory concentration (MIC) is 1 µg/mL in series [20]; 0.5 µg/mL in series [21]; no more than 0.062 µg/mL in series [3]; 0.003 µg/mL in series [22]; 0.25 µg/mL in series [23]; 0.015 µg/mL in [24]. For the same compound, the minimum inhibitory concentration (MIC) in [25] came to 0.125 µg/mL; in series [4], 200 µM (≈ 74.9 µg/mL); in [6] it was 1 µg/mL. Also, the results for the Stability in series [5] and in series [9] were 88% and 93%, respectively. Moreover, in series [8], the selectivity ratio is 113. The IC50 at 24 h in [10] was 380 µg/mL (≈ 1010 µM).
